{"source": "ChEMBL document CHEMBL3046880", "about": "“Syntheses and herbicidal activities of novel triazolinone derivatives” (J Agric Food Chem, 2008)", "key": {"Setaria viridis [1]": {"tested_on": "Setaria viridis", "assay": "Herbicidal activity against Setaria viridis (green foxtail) assessed as growth inhibition at 150 g of active ingredient/ha administered using post-emergence treatment measured 15 days post treatment protocol under greenhouse conditions", "assay_type": "functional", "procedure,_shortened": "(§1)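 Test agents were formulated as 100 g/L emulsified concentrates (DMF solvent, TW-80 emulsifier), diluted with water and sprayed postemergence on pot-grown weeds. Seeds were sown 1-3 cm deep in clay soil (pH 6.5, 1.6% organic matter, 37.3% clay, CEC […]) and grown at 15–30 °C in a greenhouse. Dicots were treated at the two-leaf stage. Untreated and DMF-treated plants served as controls. Activity was scored visually 15 days after treatment.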"}, "Senna tora": {"tested_on": "Senna tora", "assay": "Herbicidal activity against Senna tora assessed as growth inhibition at 150 g of active ingredient/ha administered using post-emergence treatment measured 15 days post treatment protocol under greenhouse conditions", "assay_type": "functional", "procedure,_shortened": "as §1"}, "Triticum aestivum [2]": {"tested_on": "Triticum aestivum", "assay": "Phytotoxicity against Triticum aestivum (wheat) plant assessed as growth inhibition at 450 g of active ingredient/ha administered using post-emergence treatment measured 30 days post treatment protocol under greenhouse conditions", "assay_type": "organism-based", "details": "in vivo, other, 720 h", "procedure,_shortened": "(§2)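 Compounds were formulated as 100 g/L emulsified concentrates in DMF with TW-80 as emulsifier, then diluted with water to the required concentration. They were applied postemergence to pot-grown plants in a greenhouse. The soil was clay, pH 6.5, with 1.6% organic matter, 37.3% clay particles and CEC 12.1 mol/kg. Sulfentrazone served as the reference control.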"}, "Glycine max [3]": {"tested_on": "Glycine max", "assay": "Phytotoxicity against Glycine max (soybean) plant assessed as growth inhibition at 450 g of active ingredient/ha administered using post-emergence treatment measured 30 days post treatment protocol under greenhouse conditions", "assay_type": "organism-based", "details": "in vivo, other, 720 h", "procedure,_shortened": "as §2"}, "Brassica juncea [4]": {"tested_on": "Brassica juncea", "assay": "Herbicidal activity against Brassica juncea assessed as growth inhibition at 150 g of active ingredient/ha administered using post-emergence treatment measured 15 days post treatment protocol under greenhouse conditions", "assay_type": "functional", "procedure,_shortened": "as §1"}, "Brassica napus [5]": {"tested_on": "Brassica napus", "assay": "Phytotoxicity against Brassica napus (oilseed rape) assessed as growth inhibition at 300 g of active ingredient/ha administered using post-emergence treatment measured 30 days post treatment protocol under greenhouse conditions", "assay_type": "organism-based", "details": "in vivo, other, 720 h", "procedure,_shortened": "as §2"}, "Portulaca oleracea [6]": {"tested_on": "Portulaca oleracea", "assay": "Herbicidal activity against Portulaca oleracea assessed as growth inhibition at 37.5 g of active ingredient/ha administered using post-emergence treatment measured 15 days post treatment protocol under greenhouse conditions", "assay_type": "functional", "procedure,_shortened": "as §1"}, "Glycine max [7]": {"tested_on": "Glycine max", "assay": "Phytotoxicity against Glycine max (soybean) plant assessed as growth inhibition at 300 g of active ingredient/ha administered using post-emergence treatment measured 30 days post treatment protocol under greenhouse conditions", "assay_type": "organism-based", "details": "in vivo, other, 720 h", "procedure,_shortened": "as §2"}, "[8]": {"assay": "Phytotoxicity against Gossypium hirsutum (cotton) plant assessed as growth inhibition at 75 g of active ingredient/ha administered using post-emergence treatment measured 30 days post treatment protocol under greenhouse conditions", "assay_type": "organism-based", "details": "in vivo, read-out: GI", "procedure,_shortened": "as §2"}, "Cerastium arvense": {"tested_on": "Cerastium arvense", "assay": "Herbicidal activity against Cerastium arvense assessed as growth inhibition at 150 g of active ingredient/ha administered using post-emergence treatment measured 15 days post treatment protocol under greenhouse conditions", "assay_type": "functional", "procedure,_shortened": "as §1"}, "Glycine max [9]": {"tested_on": "Glycine max", "assay": "Phytotoxicity against Glycine max (soybean) plant assessed as growth inhibition at 150 g of active ingredient/ha administered using post-emergence treatment measured 30 days post treatment protocol under greenhouse conditions", "assay_type": "organism-based", "details": "in vivo, other, 720 h", "procedure,_shortened": "as §2"}, "Setaria viridis [10]": {"tested_on": "Setaria viridis", "assay": "Herbicidal activity against Setaria viridis (green foxtail) assessed as growth inhibition at 37.5 g of active ingredient/ha administered using post-emergence treatment measured 15 days post treatment protocol under greenhouse conditions", "assay_type": "functional", "procedure,_shortened": "as §1"}, "Eclipta prostrata": {"tested_on": "Eclipta prostrata", "assay": "Herbicidal activity against Eclipta prostrata assessed as growth inhibition at 75 g of active ingredient/ha administered using post-emergence treatment measured 15 days post treatment protocol under greenhouse conditions", "assay_type": "functional", "procedure,_shortened": "as §1"}, "Digitaria sanguinalis [11]": {"tested_on": "Digitaria sanguinalis", "assay": "Herbicidal activity against Digitaria sanguinalis (hairy crabgrass) assessed as growth inhibition at 37.5 g of active ingredient/ha administered using post-emergence treatment measured 15 days post treatment protocol under greenhouse conditions", "assay_type": "functional", "procedure,_shortened": "as §1"}, "Echinochloa crus-galli [12]": {"tested_on": "Echinochloa crus-galli", "assay": "Herbicidal activity against Echinochloa crus-galli (barnyard grass) assessed as growth inhibition at 37.5 g of active ingredient/ha administered using post-emergence treatment measured 15 days post treatment protocol under greenhouse conditions", "assay_type": "functional", "procedure,_shortened": "as §1"}, "Amaranthus retroflexus": {"tested_on": "Amaranthus retroflexus", "assay": "Herbicidal activity against Amaranthus retroflexus assessed as growth inhibition at 37.5 g of active ingredient/ha administered using post-emergence treatment measured 15 days post treatment protocol under greenhouse conditions", "assay_type": "functional", "procedure,_shortened": "as §1"}, "Portulaca oleracea [13]": {"tested_on": "Portulaca oleracea", "assay": "Herbicidal activity against Portulaca oleracea assessed as growth inhibition at 150 g of active ingredient/ha administered using post-emergence treatment measured 15 days post treatment protocol under greenhouse conditions", "assay_type": "functional", "procedure,_shortened": "as §1"}, "[14]": {"assay": "Phytotoxicity against Oryza sativa (rice) plant assessed as growth inhibition at 150 g of active ingredient/ha administered using post-emergence treatment measured 30 days post treatment protocol under greenhouse conditions", "assay_type": "organism-based", "details": "in vivo, read-out: GI", "procedure,_shortened": "as §2"}, "Chenopodium album": {"tested_on": "Chenopodium album", "assay": "Herbicidal activity against Chenopodium album assessed as growth inhibition at 150 g of active ingredient/ha administered using post-emergence treatment measured 15 days post treatment protocol under greenhouse conditions", "assay_type": "functional", "procedure,_shortened": "as §1"}, "Gossypium hirsutum": {"tested_on": "Gossypium hirsutum", "assay": "Phytotoxicity against Gossypium hirsutum (cotton) plant assessed as growth inhibition at 450 g of active ingredient/ha administered using post-emergence treatment measured 30 days post treatment protocol under greenhouse conditions", "assay_type": "organism-based", "details": "in vivo, other, 720 h", "procedure,_shortened": "as §2"}, "Brassica juncea [15]": {"tested_on": "Brassica juncea", "assay": "Herbicidal activity against Brassica juncea assessed as growth inhibition at 37.5 g of active ingredient/ha administered using post-emergence treatment measured 15 days post treatment protocol under greenhouse conditions", "assay_type": "functional", "procedure,_shortened": "as §1"}, "Digitaria sanguinalis [16]": {"tested_on": "Digitaria sanguinalis", "assay": "Herbicidal activity against Digitaria sanguinalis (hairy crabgrass) assessed as growth inhibition at 150 g of active ingredient/ha administered using post-emergence treatment measured 15 days post treatment protocol under greenhouse conditions", "assay_type": "functional", "procedure,_shortened": "as §1"}, "[17]": {"assay": "Phytotoxicity against Oryza sativa (rice) plant assessed as growth inhibition at 450 g of active ingredient/ha administered using post-emergence treatment measured 30 days post treatment protocol under greenhouse conditions", "assay_type": "organism-based", "details": "in vivo, read-out: GI", "procedure,_shortened": "as §2"}, "Triticum aestivum [18]": {"tested_on": "Triticum aestivum", "assay": "Phytotoxicity against Triticum aestivum (wheat) plant assessed as growth inhibition at 300 g of active ingredient/ha administered using post-emergence treatment measured 30 days post treatment protocol under greenhouse conditions", "assay_type": "organism-based", "details": "in vivo, other, 720 h", "procedure,_shortened": "as §2"}, "Setaria viridis [19]": {"tested_on": "Setaria viridis", "assay": "Herbicidal activity against Setaria viridis (green foxtail) assessed as growth inhibition at 75 g of active ingredient/ha administered using post-emergence treatment measured 15 days post treatment protocol under greenhouse conditions", "assay_type": "functional", "procedure,_shortened": "as §1"}, "Triticum aestivum [20]": {"tested_on": "Triticum aestivum", "assay": "Phytotoxicity against Triticum aestivum (wheat) plant assessed as growth inhibition at 150 g of active ingredient/ha administered using post-emergence treatment measured 30 days post treatment protocol under greenhouse conditions", "assay_type": "organism-based", "details": "in vivo, other, 720 h", "procedure,_shortened": "as §2"}, "Zea mays": {"tested_on": "Zea mays", "assay": "Phytotoxicity against Zea mays (maize) plant assessed as growth inhibition at 300 g of active ingredient/ha administered using post-emergence treatment measured 30 days post treatment protocol under greenhouse conditions", "assay_type": "organism-based", "details": "in vivo, other, 720 h", "procedure,_shortened": "as §2"}, "[21]": {"assay": "Phytotoxicity against Zea mays (maize) plant assessed as growth inhibition at 75 g of active ingredient/ha administered using post-emergence treatment measured 30 days post treatment protocol under greenhouse conditions", "assay_type": "organism-based", "details": "in vivo, read-out: GI", "procedure,_shortened": "as §2"}, "Echinochloa crus-galli [22]": {"tested_on": "Echinochloa crus-galli", "assay": "Herbicidal activity against Echinochloa crus-galli (barnyard grass) assessed as growth inhibition at 150 g of active ingredient/ha administered using post-emergence treatment measured 15 days post treatment protocol under greenhouse conditions", "assay_type": "functional", "procedure,_shortened": "as §1"}, "Portulaca oleracea [23]": {"tested_on": "Portulaca oleracea", "assay": "Herbicidal activity against Portulaca oleracea assessed as growth inhibition at 75 g of active ingredient/ha administered using post-emergence treatment measured 15 days post treatment protocol under greenhouse conditions", "assay_type": "functional", "procedure,_shortened": "as §1"}, "Brassica napus [24]": {"tested_on": "Brassica napus", "assay": "Phytotoxicity against Brassica napus (oilseed rape) assessed as growth inhibition at 150 g of active ingredient/ha administered using post-emergence treatment measured 30 days post treatment protocol under greenhouse conditions", "assay_type": "organism-based", "details": "in vivo, other, 720 h", "procedure,_shortened": "as §2"}}}
{"smiles": "CCS(=O)(=O)Nc1cc(-n2nc(C)n(Cc3ccccc3/C(=N\\OC)C(=O)OC)c2=O)c(F)cc1Cl", "values": [{"measurement": "growth inhibition (GI)", "setting": "Setaria viridis [1]", "value": 50, "unit": "%"}, {"measurement": "growth inhibition (GI)", "setting": "Senna tora", "value": 100, "unit": "%"}, {"measurement": "Activity", "setting": "Triticum aestivum [2]", "value": "Toxic"}, {"measurement": "Activity", "setting": "Glycine max [3]", "value": "Toxic"}, {"measurement": "growth inhibition (GI)", "setting": "Brassica juncea [4]", "value": ">80", "unit": "%"}, {"measurement": "Activity", "setting": "Brassica napus [5]", "value": "Toxic"}, {"measurement": "growth inhibition (GI)", "setting": "Portulaca oleracea [6]", "value": 100, "unit": "%"}, {"measurement": "Activity", "setting": "Glycine max [7]", "value": "Toxic"}, {"measurement": "inhibition at 720 h", "setting": "[8]", "value": 60, "unit": "%"}, {"measurement": "growth inhibition (GI)", "setting": "Cerastium arvense", "value": 100, "unit": "%"}, {"measurement": "Activity", "setting": "Glycine max [9]", "value": "Toxic"}, {"measurement": "growth inhibition (GI)", "setting": "Setaria viridis [10]", "value": "<50", "unit": "%"}, {"measurement": "growth inhibition (GI)", "setting": "Eclipta prostrata", "value": ">80", "unit": "%"}, {"measurement": "growth inhibition (GI)", "setting": "Digitaria sanguinalis [11]", "value": 50, "unit": "%"}, {"measurement": "growth inhibition (GI)", "setting": "Echinochloa crus-galli [12]", "value": "<50", "unit": "%"}, {"measurement": "growth inhibition (GI)", "setting": "Amaranthus retroflexus", "value": ">80", "unit": "%"}, {"measurement": "growth inhibition (GI)", "setting": "Portulaca oleracea [13]", "value": 100, "unit": "%"}, {"measurement": "inhibition at 720 h", "setting": "[14]", "value": 0, "unit": "%"}, {"measurement": "growth inhibition (GI)", "setting": "Chenopodium album", "value": ">80", "unit": "%"}, {"measurement": "Activity", "setting": "Gossypium hirsutum", "value": "Toxic"}, {"measurement": "growth inhibition (GI)", "setting": "Brassica juncea [15]", "value": ">80", "unit": "%"}, {"measurement": "growth inhibition (GI)", "setting": "Digitaria sanguinalis [16]", "value": 50, "unit": "%"}, {"measurement": "inhibition at 720 h", "setting": "[17]", "value": 10, "unit": "%"}, {"measurement": "Activity", "setting": "Triticum aestivum [18]", "value": "Toxic"}, {"measurement": "growth inhibition (GI)", "setting": "Setaria viridis [19]", "value": "<50", "unit": "%"}, {"measurement": "Activity", "setting": "Triticum aestivum [20]", "value": "Toxic"}, {"measurement": "Activity", "setting": "Zea mays", "value": "Toxic"}, {"measurement": "inhibition at 720 h", "setting": "[21]", "value": 40, "unit": "%"}, {"measurement": "growth inhibition (GI)", "setting": "Echinochloa crus-galli [22]", "value": 50, "unit": "%"}, {"measurement": "growth inhibition (GI)", "setting": "Portulaca oleracea [23]", "value": 100, "unit": "%"}, {"measurement": "Activity", "setting": "Brassica napus [24]", "value": "Toxic"}]}
